Bioassay records from PubChem BioAssay.
IMP-1 inh: IMP-1 metallo-beta-lactamase inhibitors, primary screen, biochemical, epi-absorbance readout, Pseudomonas aeruginosa enzyme | purified IMP-1, nitrocefin hydrolysis, epi-absorbance fluorescence | inhibition, % at 5.6 µM | 290,000 compounds, 0.45% hits | AID 1556, 2009;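 active means inhibition above the mean plus 3 SD of all compounds in the same screening run, cut at about 4.5% in these data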
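System: Purified recombinant IMP-1 metallo-beta-lactamase enzyme | Measured by: Fluorescence quenching readout, ex 480/em 530 nm | Replication: Singlicate | Incubation: 15 min preincubation plus 25 min reaction at 25 °C | Evaluation: Percent inhibition from optical density relative to buffer-blank wells | Benchmarks: DMSO with and without IMP-1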
VIM-2 inhibitor: VIM-2 metallo-beta-lactamase inhibitors, primary screen, biochemical, epi-absorbance readout, Pseudomonas aeruginosa enzyme; inhibition, % at 5.6 µM; 290,000 compounds, 0.89% hits; purified VIM-2, nitrocefin hydrolysis, epi-absorbance fluorescence;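 active means inhibition above the mean of all tested compounds plus 3 SD, cutoff set per screening run, cut at about 7.5% in these data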;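 further: red hydrolysis product quenches plate fluorescence so inhibitors raise well fluorescence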
NadD inh: inhibitors of S. aureus NadD, primary screen, biochemical, colorimetric, uHTS; Nicotinate-nucleotide adenylyltransferase NadD (Staphylococcus aureus N315); purified NadD enzyme, colorimetric absorbance read-out; 360,000 compounds, 0.78% hits; inhibition, % at 20 µM; AID 602399, 2012; in the data active means inhibition above about 26%
core dimer inh: inhibitors of HCV core protein dimerization, primary screen, biochemical, TR-FRET, high-throughput; inhibition, % at 5 µM; TR-FRET GST/Flag-core106 dimerization, 1536-well; 300,000 compounds, 0.33% hits; AID 1899, 2009;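 active means inhibition above the mean of all tested compounds plus 3 SD, set per screening campaign, cut at about 45% in these data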
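Assay system – GST-tagged and Flag-tagged HCV core protein residues 1-106 · Quantity – core106 proteins, GST 13.5 nM and Flag 17 nM · Benchmarks – unlabelled core106 and no-GST-core106 wells · Read-out basis – percent inhibition of core106 dimerization signal · Detection – time-resolved FRET, ex 340 nm, em 617 and 671 nm · Schedule – 4 h at 22.5 °C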
Each line names hits and unclear results; the compound was inactive in the other large screens. Compounds with a hit are over-represented: about 1.9% of the library has one in this group of screens.

O=C(O)Cc1sc(NC2CCCCC2)nc1-c1ccc(Cl)cc1	IMP-1 inh 5.3
O=C1CSC(=S)N1N=Cc1c(O)ccc2ccccc12	NadD inh 34 (no result: IMP-1 inh, VIM-2 inhibitor, core dimer inh)
Cc1nc2ccccc2c2oc(C(=O)N3CC(C)CC(C)C3)cc12 (stereo not drawn)	VIM-2 inhibitor 9.8
Cn1c(=O)[nH]c(=O)c2c1nc(N1CCCCC1)n2CC(O)COc1ccccc1 (stereo not drawn)	none
CCOc1ccc2[nH]c(=O)c(CN(Cc3nnnn3Cc3ccco3)C3CCCCC3)cc2c1	none
Nc1c(S(=O)(=O)c2cccs2)c2nc3ccccc3nc2n1/N=C/c1cccc(O)c1	NadD inh 45.3
Cc1nc(NC2=NCN(CCCN3CCOCC3)CN2)nc2c(C)cccc12	VIM-2 inhibitor 8.7
COC(=O)c1cc(C(=O)OCC(=O)N(C)c2ccccc2)cc([N+](=O)[O-])c1	none
COc1ccc(F)cc1C(=O)C1CCCN(C(=O)Cc2c(C)noc2C)C1 (stereo not drawn)	VIM-2 inhibitor 8.3
O=C(NNC(=O)c1ccc(Oc2ccc(C3SCCS3)cc2)o1)c1ccc(Cl)cc1	IMP-1 inh 5.2
Cc1ccc(NS(=O)(=O)c2ccc(OCC(=O)NCc3ccccn3)cc2)cc1	none
O=C1c2cccc3cccc(c23)C(=O)N1c1ccc2ncccc2c1	IMP-1 inh 9.3
CCOC(=O)c1sc2nc[nH]c(=O)c2c1C	IMP-1 inh 5.2
COc1cccc(/C=N/n2c(N)c(S(=O)(=O)c3cccs3)c3nc4ccccc4nc32)c1	none
COc1ccc(C(=O)c2ccccc2)c2c(O)ccc(C(=O)c3ccccc3)c12	NadD inh 31
O=S(=O)(Nc1ncnc2sc3c(c12)CCC3)c1cc(F)ccc1F	none
CC(C)n1nnnc1SCC(=O)N1N=C(c2cccs2)CC1c1cccs1 (stereo not drawn)	none (no result: IMP-1 inh, VIM-2 inhibitor, core dimer inh)
Cc1nn(-c2ccccc2)c(Cl)c1/C=C(/CC(=O)O)c1nc2ccccc2s1	none (no result: IMP-1 inh, VIM-2 inhibitor, core dimer inh)
COc1ccccc1C(=O)Nc1ccc(S(=O)(=O)N2CCN(C)CC2)cc1	none (no result: IMP-1 inh, VIM-2 inhibitor)
CCCCN(C)CCNC(=O)c1cc2c(=O)[nH]c3ccccc3c2n1C	VIM-2 inhibitor 8.6
COc1ccc(NC(=O)Nc2ccon2)c(OC)c1	none
CC(C)c1nc2sc3c(=S)nc[nH]c3c2c2c1CCC2	IMP-1 inh 4.5
Cn1c(N)c(C(=O)COC(=O)c2cc(C(F)(F)F)nc3ccccc23)c(=O)n(Cc2ccccc2)c1=O	none (no result: NadD inh)
CCN(CC)C(=O)CSc1nc2ccc(NC(=O)CSc3nnc(N)s3)cc2s1	none
Cc1oc(-c2ccc(Cl)cc2)cc1-c1nn2c(-c3ccoc3C)nnc2s1	core dimer inh 84
O=C1NC[C@@H](CCCCN2C[C@H](Cc3ccc(O)cc3)N(CCC3CCCCC3)C(=O)C2=O)N(Cc2ccccc2)C1=O	none (no result: IMP-1 inh, VIM-2 inhibitor, core dimer inh)
CC(=O)N1CCOc2ccc(S(=O)(=O)Nc3ccc(Cl)cn3)cc21	IMP-1 inh 21.8
CN=C1SC(CC(=O)Nc2c(C)cccc2C)C(=O)N1/N=C/c1cccs1 (stereo not drawn)	none
CC(C)CCNC(=O)C1CCC(=O)N1CCc1ccccc1 (stereo not drawn)	none
O=C1CS/C(=C\[N+](=O)[O-])N1c1ccccc1	IMP-1 inh 4.6
CN1CCN(CCNC(=O)c2ccc3nc(-c4ccc(F)cc4)c(-c4ccc(F)cc4)nc3c2)CC1	none
O=C(NC[C@H]1CCCO1)c1cccc2c1C(=O)c1ccc(-c3ccc(F)cc3OCc3ccccc3)cc1S2(=O)=O	none (no result: IMP-1 inh, VIM-2 inhibitor, core dimer inh)
NNC(=O)c1ccc(CN2C(=O)c3cccc4cccc2c34)cc1	none
CCCS(=O)(=O)C/C(N)=N/OC(=O)c1ccccc1Cl	IMP-1 inh 8.3
O=C(Nc1ccc2nc(-c3ccco3)c(-c3ccco3)nc2c1)N1CCCCCC1	core dimer inh 75 (no result: NadD inh)
CSc1cccc(N2CC(C(=O)NCCC3=CCCCC3)CC2=O)c1 (stereo not drawn)	none (no result: IMP-1 inh, VIM-2 inhibitor)
Cc1ccc(S(=O)(=O)c2c(N)n(/N=C/c3ccco3)c3nc4ccccc4nc23)cc1C	NadD inh 53.8
O=S(=O)(Nc1ncnc2sc3c(c12)CCC3)c1ccc(Cl)s1	core dimer inh 46.6
Cc1ccc(N=Cc2cc(Cc3ccccc3Cl)cc([N+](=O)[O-])c2O)c(O)c1	IMP-1 inh 6.3, NadD inh 42
O=C1CSC(=S)N1/N=C/c1cccc(C(F)(F)F)c1	IMP-1 inh 8.9
